Laboratory results as given in ChEMBL document CHEMBL1130179, “DNA gyrase inhibitory and antimicrobial activities of some diphenic acid monohydroxamides” (J Med Chem, 1997).
Converted amounts (≈) assume the structure as drawn. Peptide text beside a SMILES is read from it.

What was measured:
Staphylococcus aureus = assay: Minimum inhibitory concentration of compound against OC6538 Staphylococcus aureus strain; type: functional
Summary of the method: (§1)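 Broth microdilution in Luria broth for Gram-positives, 2-fold series 0.015–1000 µg/mL, inoculum about 5 × 10^5 CFU/mL. Incubated overnight at 35 °C; MIC = lowest well concentration with no visible growth.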

Escherichia coli [1] = assay: Minimum inhibitory concentration of compound against KL-16 Escherichia coli strain; type: functional
Summary of the method: (§2)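 Broth microdilution in Mueller Hinton broth for Gram-negatives, 2-fold series 0.015–1000 µg/mL, inoculum about 5 × 10^5 CFU/mL. Incubated overnight at 35 °C; MIC = lowest well with no visible growth. Some tests included polymyxin B nonapeptide at a level with no antibacterial activity of its own, compared with PMBN-free controls.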

Escherichia coli [2] = assay: Minimum inhibitory concentration of compound against Escherichia coli; type: functional; summary of the method: as §2
[3] = tested on: Staphylococcus epidermidis; assay: Minimum inhibitory concentration of compound against OC2603 Staphylococcus epidermidis strain; type: functional; summary of the method: as §1
[4] = tested on: DNA gyrase (Escherichia coli); assay: Inhibition of cleavable complex ability of DNA gyrase in Escherichia coli
Escherichia coli [5] = assay: Minimum inhibitory concentration of compound against Escherichia coli KL-16 strain; type: functional; summary of the method: as §2

| SMILES | MIC (Staphylococcus aureus) | MIC (Escherichia coli [1]) | MIC (Escherichia coli [2]) | MIC [3] | MIC (Escherichia coli [5]) | CC50 [4] |
| --- | --- | --- | --- | --- | --- | --- |
| CCn1cc(C(=O)O)c(=O)c2ccc(C)nc21 [NALIDIXIC ACID] | 500 µg/mL (≈ 2150 µM) | 8 µg/mL (≈ 34.4 µM) | 1 µg/mL (≈ 4.31 µM) | 250 µg/mL (≈ 1080 µM) | – | – |
| CC(C)C[C@@H]1NC(=O)[C@@H](Cc2ccccc2)NC(=O)[C@H](CCN)NC(=O)[C@@H](NC(=O)[C@H](CCN)NC(=O)[C@@H](N)[C@@H](C)O)CCNC(=O)[C@H]([C@@H](C)O)NC(=O)[C@H](CCN)NC(=O)[C@H](CCN)NC1=O (HELM PEPTIDE1{T.[Dab].[Dab].[Dab].[dF].L.[Dab].[Dab].T}$PEPTIDE1,PEPTIDE1,3:R3-9:R2$$$V2.0) | – | – | 500 µg/mL (≈ 519 µM) | – | > 500 µg/mL | – |
| CC(c1ccc(N2CCN(c3ccccc3)CC2)cc1)N(O)C(=O)c1ccccc1-c1ccccc1C(=O)O (stereo not drawn) | 500 µg/mL (≈ 959 µM) | > 1000 µg/mL | > 1000 µg/mL | 500 µg/mL (≈ 959 µM) | – | – |

Further lines, with some results ahead:

| MIC (Staphylococcus aureus) | MIC (Escherichia coli [1]) | MIC (Escherichia coli [2]) | MIC [3] | MIC (Escherichia coli [5]) | SMILES | CC50 [4] |
| --- | --- | --- | --- | --- | --- | --- |
| 31.2 µg/mL (≈ 67.7 µM) | > 1000 µg/mL | 31.2 µg/mL (≈ 67.6 µM) | 31.2 µg/mL (≈ 67.7 µM) | – | CC(c1ccc2c(ccc3ccccc32)c1)N(O)C(=O)c1ccccc1-c1ccccc1C(=O)O (stereo not drawn) | 97.7 µg/mL (≈ 212 µM) |
| 62.5 µg/mL (≈ 130 µM) | > 1000 µg/mL | > 1000 µg/mL | 62.5 µg/mL (≈ 130 µM) | – | CC(c1ccc2c(c1)Nc1ccccc1S2)N(O)C(=O)c1ccccc1-c1ccccc1C(=O)O (stereo not drawn) | 750 µg/mL (≈ 1550 µM) |
| 1000 µg/mL (≈ 2210 µM) | > 1000 µg/mL | > 1000 µg/mL | 1000 µg/mL (≈ 2210 µM) | – | COc1cc(C(C)N(O)C(=O)c2ccccc2-c2ccccc2C(=O)O)cc(OC)c1OC (stereo not drawn) | – |
| 1000 µg/mL (≈ 2770 µM) | > 1000 µg/mL | 1000 µg/mL (≈ 2770 µM) | 1000 µg/mL (≈ 2770 µM) | – | CC(c1ccccc1)N(O)C(=O)c1ccccc1-c1ccccc1C(=O)O (stereo not drawn) | – |
| 15.6 µg/mL (≈ 32.7 µM) | > 1000 µg/mL | > 1000 µg/mL | 15.6 µg/mL (≈ 32.7 µM) | – | CC(c1ccc2oc(-c3ccccc3)cc2c1)N(O)C(=O)c1ccccc1-c1ccccc1C(=O)O (stereo not drawn) | 62.5 µg/mL (≈ 131 µM) |
